Measurements: ChEMBL document CHEMBL1126907, “Possible contribution of a glutathione conjugate to the long-duration action of beta-funaltrexamine” (J Med Chem, 1993)

How the values were obtained:
[1] = test system: Mus musculus; assay: Equivalent antagonist potencies of compound was measured after 24 hr of sc administration; type: functional
[2] = Ratio of effective dose of morphine at 72 hr after antagonism treatment by icv administration (4.8 nmol) divided by its control ED50; type: functional
Procedure, shortened: (§1)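 Mice, radiant heat tail-flick. Antagonist given icv at 4.8 nmol/mouse. At the stated interval afterwards, morphine was given sc and the test read 30 min later. Morphine ED50 after treatment was divided by control ED50. 95% confidence limits come from three or four animals.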

[3] = Inhibitory concentration of morphine determined after treating with conjugate for 60 min of guinea pig ileum then divided by control IC50 in same preparation; type: functional
Procedure, shortened: (§2)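 Electrically stimulated guinea pig ileum was incubated with conjugate (1 × 10^-6 M) for 60 min, then washed ≥40 times with buffer. The agonist IC50 (ethylketazocine or morphine) was then divided by the control IC50 in the same preparation. Assays were run in triplicate, with se reported.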

[4] = Ratio of effective dose of morphine at 30 min after antagonism treatment by sc administration divided by its control; type: functional
Procedure, shortened: (§3)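 Mice, radiant heat tail-flick. Antagonist given sc at 5 mg/kg. At the stated interval, sc morphine was given 30 min before testing. Post-treatment morphine ED50 was divided by control ED50. 95% confidence limits come from three or four animals.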

[5] = Ratio of effective dose of morphine at 24 hr after antagonism treatment by icv administration (4.8 nmol) divided by its control ED50; type: functional; procedure, shortened: as §1
[6] = Ratio of effective dose of morphine at 2 hr after antagonist treatment by icv administration (4.8 nmol) divided by its control; type: functional; procedure, shortened: as §1
[7] = Ratio of effective dose of morphine at 24 hr after antagonism treatment by sc administration divided by its control; type: functional; procedure, shortened: as §3
[8] = Ratio of Equivalent antagonist potencies after 24 hr of icv administration/Equivalent antagonist potencies after 24 hr of sc administration was determined; type: functional
[9] = molecular target: Mu-type opioid receptor (Cavia porcellus, UniProt P97266); assay: Inhibitory concentration against mu-opioid receptor in guinea pig ileum; type: tissue-based
Procedure, shortened: (§4)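 Electrically stimulated guinea pig ileum longitudinal muscle or mouse vas deferens. Agonist IC50 for inhibition of the stimulated response was determined as described previously.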

[10] = Inhibitory concentration of ethylketazocine determined after treating with conjugate for 60 min of guinea pig ileum then divided by control IC50 in same preparation; type: functional; procedure, shortened: as §2
[11] = molecular target: Mu-type opioid receptor (Mus musculus, UniProt P42866); assay: Inhibitory concentration against mu-opioid receptor in mouse vas deferens; procedure, shortened: as §4
[12] = test system: Mus musculus; assay: Equivalent antagonist potencies of compound was measured after 24 hr of icv administration; type: functional
[13] = (§5) Ratio of effective dose of morphine at 30 min after antagonism treatment by sc administration in mouse divided by its control; type: functional
Procedure, shortened: (§6)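 Mice got antagonist sc at 5 mg/kg. At 30 min or 24 h, sc morphine was given 30 min before radiant heat tail-flick testing. The morphine ED50 was divided by the control ED50, with 95% confidence limits from three or four animals.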

[14] = (§7) Ratio of effective dose of morphine at 24 hr after antagonism treatment by sc administration in mouse divided by its control; type: functional; procedure, shortened: as §6
[15] = test system: Mus musculus; assay: Equivalent antagonist potencies of compound was measured after 24 hr of icv administration; antagonist dose; type: functional
[16] = Ratio of effective dose of morphine at 72 hr after antagonism treatment by icv administration in mouse (4.8 nmol) divided by its control ED50; type: functional
Procedure, shortened: (§8)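 Mice got antagonist icv at 4.8 nmol/mouse. At set times afterwards, morphine was given sc, and radiant heat tail-flick antinociception was measured 30 min later. The morphine ED50 was divided by the control ED50. Results are given with 95% confidence limits from three or four animals.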

[17] = Ratio of effective dose of morphine at 48 hr after antagonism treatment by icv administration in mouse (4.8 nmol) divided by its control ED50; type: functional; procedure, shortened: as §8
[18] = (§9) Ratio of effective dose of morphine at 24 hr after antagonism treatment by icv administration in mouse (4.8 nmol) divided by its control ED50; type: functional; procedure, shortened: as §8
[19] = (§10) Ratio of effective dose of morphine at 2 hr after antagonist treatment by icv administration in mouse (4.8 nmol) divided by its control; type: functional; procedure, shortened: as §8
[20] = test system: Mus musculus; assay: Equivalent antagonist potencies of compound was measured after 24 hr of sc administration; antagonist dose; type: functional
[21] = test system: Mus musculus; assay: as §5; type: functional; procedure, shortened: as §6
[22] = test system: Mus musculus; assay: as §7; type: functional; procedure, shortened: as §6
[23] = test system: Mus musculus; assay: as §9; type: functional; procedure, shortened: as §8
[24] = test system: Mus musculus; assay: as §10; type: functional; procedure, shortened: as §8
[25] = Ratio of effective dose of morphine at 30 min after antagonism treatment by sc administration in mice divided by its control; type: functional; procedure, shortened: as §6
[26] = test system: Mus musculus; assay: Equivalent antagonist potencies of compound was measured after 24 hr of icv administration in mice; antagonist dose; type: functional
[27] = Ratio of effective dose of morphine at 24 hr after antagonism treatment by icv administration in mice (4.8 nmol) divided by its control ED50; type: functional; procedure, shortened: as §8
[28] = test system: Mus musculus; assay: Equivalent antagonist potencies of compound was measured after 24 hr of sc administration in mice; antagonist dose; type: functional
[29] = Ratio of effective dose of morphine at 24 hr after antagonism treatment by sc administration in mice divided by its control); type: functional; procedure, shortened: as §6
[30] = Ratio of Equivalent antagonist potencies after 24 hr of icv administration/Equivalent antagonist potencies after 24 hr of sc administration in mice was determined; type: functional
[31] = Ratio of effective dose of morphine at 2 hr after antagonist treatment by icv administration in mice (4.8 nmol) divided by its control; type: functional; procedure, shortened: as §8

Mu-type opioid receptor (Cavia porcellus, UniProt P97266), sequence (P97266 whole entry): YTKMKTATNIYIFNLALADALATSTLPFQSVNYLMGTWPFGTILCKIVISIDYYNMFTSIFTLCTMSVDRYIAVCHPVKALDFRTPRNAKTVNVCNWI
Mu-type opioid receptor (Mus musculus, UniProt P42866), sequence (P42866 whole entry): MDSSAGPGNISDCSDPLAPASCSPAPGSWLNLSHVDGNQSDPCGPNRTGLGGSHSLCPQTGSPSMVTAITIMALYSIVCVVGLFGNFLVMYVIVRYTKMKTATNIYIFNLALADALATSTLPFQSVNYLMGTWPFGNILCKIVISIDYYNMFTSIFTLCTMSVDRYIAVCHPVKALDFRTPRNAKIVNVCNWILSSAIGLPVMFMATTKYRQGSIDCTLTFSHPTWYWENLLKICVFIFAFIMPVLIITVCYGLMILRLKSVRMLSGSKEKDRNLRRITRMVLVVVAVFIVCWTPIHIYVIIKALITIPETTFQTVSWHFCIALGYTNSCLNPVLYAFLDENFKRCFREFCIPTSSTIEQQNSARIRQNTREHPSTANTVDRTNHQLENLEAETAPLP

Molecule `COC(=O)/C=C/C(=O)N[C@@H]1CC[C@@]2(O)[C@H]3Cc4ccc(O)c5c4[C@@]2(CCN3CC2CC2)[C@H]1O5` has an Inhibition [1] of 2.5 µM/kg, a Ratio [2] of 2.4 and a Ratio [3] of 19.5. It also gave a Ratio [4] of 3.9, a Ratio [5] of 6.6 and a Ratio [6] of 9.7. It also gave a Ratio [7] of 3.9, a Ratio [8] of 74 and an IC50 [9] of 4.8 nM. The Ratio [10] was 1.1, the IC50 [11] was 82 nM and the Inhibition [12] was 0.034 µM/kg.

Molecule `COC(=O)CC(SCC(N)C(=O)O)C(=O)N[C@@H]1CC[C@@]2(O)[C@H]3Cc4ccc(O)c5c4[C@@]2(CCN3CC2CC2)[C@H]1O5` (stereo not given in full) has a Ratio [13] of 1.4, a Ratio [14] of 1.3 and a Ratio [3] of 1.7. It also gave an Inhibition [15] of 0.004 µM/kg, a Ratio [16] of 1.3 and a Ratio [17] of 2.8. For the same molecule, the Ratio [8] was 1250, the IC50 [9] was 22 nM and the Ratio [10] was 1. It also gave an IC50 [11] of 140 nM, a Ratio [18] of 42.2 and a Ratio [19] of 4.8. For the same molecule, the Inhibition [20] was 5 µM/kg.

For `NC(CSCC(=O)N[C@@H]1CC[C@@]2(O)[C@H]3Cc4ccc(O)c5c4[C@@]2(CCN3CC2CC2)[C@H]1O5)C(=O)O` (stereo not given in full), the Ratio [21] was 3, the Ratio [22] was 1.3 and the Ratio [23] was 0.57. The Ratio [24] was 3.

Molecule `COC(=O)CC(SCC(NC(=O)CCC(N)C(=O)O)C(=O)NCC(=O)O)C(=O)N[C@@H]1CC[C@@]2(O)[C@H]3Cc4ccc(O)c5c4[C@@]2(CCN3CC2CC2)[C@H]1O5` (stereo not given in full) has a Ratio [25] of 3.8, a Ratio [3] of 1.2 and an Inhibition [26] of 0.036 µM/kg. It also gave a Ratio [27] of 6.3, an Inhibition [28] of 3 µM/kg and an IC50 [9] of 41 nM. It also gave a Ratio [10] of 0.3, an IC50 [11] of 280 nM and a Ratio [29] of 2.6. It also gave a Ratio [30] of 83 and a Ratio [31] of 3.1.
